From ChEMBL document CHEMBL1255444, “In vitro antibacterial activities of JNJ-Q2, a new broad-spectrum fluoroquinolone” (Antimicrob Agents Chemother, 2010)

Legend:
Format in all cases: functional
Klebsiella aerogenes = experiment: Antibacterial activity against Enterobacter aerogenes by broth microdilution method
Method in brief: (§1)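 MICs by CLSI M07-A7 broth microdilution in cation-adjusted Mueller-Hinton medium. For S. pneumoniae the medium was supplemented with 5% lysed horse blood. CLSI quality control strains were run alongside as appropriate.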

Streptococcus pneumoniae [1] = experiment: Antibacterial activity against Streptococcus pneumoniae isolate OC5462 by broth microdilution method
Method in brief: (§2)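 CLSI M07-A7 broth microdilution MIC. Medium was cation-adjusted Mueller-Hinton broth. For S. pneumoniae it was Mueller-Hinton supplemented with 5% lysed horse blood. CLSI quality-control strains were included as appropriate.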

Streptococcus pneumoniae [2] = experiment: Antibacterial activity against Streptococcus pneumoniae isolate OC7189 by broth microdilution method; method in brief: as §2
[3] = system: Staphylococcus epidermidis; experiment: Antibacterial activity against methicillin-resistant Staphylococcus epidermidis by broth microdilution method
Staphylococcus aureus [4] = experiment: Antibacterial activity against methicillin-resistant Staphylococcus aureus isolate OC12501 by broth microdilution method; method in brief: as §2
Streptococcus pneumoniae [5] = experiment: Antibacterial activity against Streptococcus pneumoniae isolate OC7376 by broth microdilution method; method in brief: as §2
Streptococcus pneumoniae [6] = experiment: Antibacterial activity against Streptococcus pneumoniae R6 by agar dilution method
Method in brief: (§3)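 MICs for the resistance-selection studies were determined by CLSI agar dilution on Mueller-Hinton medium. For S. pneumoniae the medium was supplemented with 5% lysed horse blood. For MRSA fluctuation-assay strains an arithmetic agar dilution scheme was used for a more precise MIC.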

Staphylococcus aureus [7] = experiment: Antibacterial activity against methicillin-resistant Staphylococcus aureus by broth microdilution method; method in brief: as §2
[8] = Antibacterial activity against Streptococcus sp. group C by broth microdilution method
Method in brief: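 MICs by broth microdilution following CLSI M07-A7 in cation-adjusted Mueller-Hinton medium, using isolates from the J&JPRD culture collection. CLSI quality control strains were included as appropriate.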

Serratia marcescens = experiment: Antibacterial activity against Serratia marcescens by broth microdilution method; method in brief: as §1
Staphylococcus aureus [9] = experiment: Antibacterial activity against Staphylococcus aureus […] by broth microdilution method; method in brief: as §2
Haemophilus influenzae = experiment: Antibacterial activity against Haemophilus influenzae by broth microdilution method; method in brief: as §1
Staphylococcus aureus [10] = experiment: Antibacterial activity against methicillin-resistant Staphylococcus aureus isolate OC4222 harboring gyrA S84L and parC S80F mutant gene by broth microdilution method; method in brief: as §2
Escherichia coli = experiment: Antibacterial activity against ciprofloxacin-resistant Escherichia coli by broth microdilution method; method in brief: as §2
Streptococcus pneumoniae [11] = experiment: Antibacterial activity against Streptococcus pneumoniae OC6755 harboring gyrA S81F and parC S79Y mutant gene by agar dilution method; method in brief: as §3
Proteus mirabilis = experiment: Antibacterial activity against Proteus mirabilis by broth microdilution method; method in brief: as §1
Staphylococcus aureus [12] = experiment: Antibacterial activity against methicillin-resistant Staphylococcus aureus isolate OC17042 harboring gyrA S84L/G106D, parC S80F and parE D732N mutant gene by broth microdilution method; method in brief: as §2
Providencia stuartii = experiment: Antibacterial activity against Providencia stuartii by broth microdilution method; method in brief: as §1
Staphylococcus aureus [13] = experiment: Antibacterial activity against methicillin-resistant Staphylococcus aureus isolate OC2838 by broth microdilution method; method in brief: as §2
Staphylococcus aureus [14] = experiment: Antibacterial activity against methicillin-susceptible Staphylococcus aureus by broth microdilution method
Streptococcus pneumoniae [15] = experiment: Antibacterial activity against Streptococcus pneumoniae ATCC 49619 by broth microdilution method; method in brief: as §1
[16] = system: Staphylococcus epidermidis; experiment: Antibacterial activity against methicillin-, ciprofloxacin-resistant Staphylococcus epidermidis by broth microdilution method
Staphylococcus aureus [17] = experiment: Antibacterial activity against methicillin-resistant Staphylococcus aureus isolate OC8530 harboring gyrA S84L and parC I143V mutant gene by broth microdilution method
Method in brief: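 CLSI M07-A7 broth microdilution MIC in cation-adjusted Mueller-Hinton medium. For S. pneumoniae the medium was supplemented with 5% lysed horse blood. CLSI quality-control strains were included as appropriate.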

Staphylococcus aureus [18] = experiment: Antibacterial activity against methicillin-resistant Staphylococcus aureus isolate OC11223 by broth microdilution method; method in brief: as §2
Enterococcus faecium = experiment: Antibacterial activity against Enterococcus faecium by broth microdilution method; method in brief: as §1
Streptococcus pneumoniae [19] = experiment: Antibacterial activity against Streptococcus pneumoniae isolate OC6790 by broth microdilution method; method in brief: as §2
Streptococcus pneumoniae [20] = experiment: Antibacterial activity against Streptococcus pneumoniae OC7452 harboring parC S79Y mutant gene by agar dilution method; method in brief: as §3
Citrobacter freundii = experiment: Antibacterial activity against Citrobacter freundii by broth microdilution method; method in brief: as §1
Streptococcus pneumoniae [21] = experiment: Antibacterial activity against Streptococcus pneumoniae isolate OC7348 by broth microdilution method; method in brief: as §2
Streptococcus pyogenes = experiment: Antibacterial activity against Streptococcus pyogenes by broth microdilution method; method in brief: as §1
Enterococcus faecalis = experiment: Antibacterial activity against Enterococcus faecalis ATCC 29212 by broth microdilution method; method in brief: as §1
Streptococcus pneumoniae [22] = experiment: Antibacterial activity against Streptococcus pneumoniae OC7453 harboring gyrA S81F mutant gene by agar dilution method; method in brief: as §3
Moraxella catarrhalis = experiment: Antibacterial activity against Moraxella catarrhalis by broth microdilution method; method in brief: as §1
Staphylococcus aureus [23] = experiment: Antibacterial activity against methicillin-resistant Staphylococcus aureus isolate OC11696 by broth microdilution method; method in brief: as §2
Staphylococcus aureus [24] = experiment: Antibacterial activity against methicillin-resistant Staphylococcus aureus isolate OC11521 harboring gyrA S84L/S85P, parC E84G mutant gene by broth microdilution method; method in brief: as §2
Streptococcus agalactiae = experiment: Antibacterial activity against Streptococcus agalactiae by broth microdilution method; method in brief: as §1
[25] = system: Staphylococcus epidermidis; experiment: Antibacterial activity against methicillin-susceptible Staphylococcus epidermidis by broth microdilution method
Streptococcus pneumoniae [26] = experiment: Antibacterial activity against Streptococcus pneumoniae isolate OC6608 by broth microdilution method; method in brief: as §2
Streptococcus pneumoniae [27] = experiment: Antibacterial activity against Streptococcus pneumoniae isolate OC6610 by broth microdilution method; method in brief: as §2
Pseudomonas aeruginosa = experiment: Antibacterial activity against Pseudomonas aeruginosa ATCC 27853 by broth microdilution method; method in brief: as §1
Staphylococcus aureus [28] = experiment: Antibacterial activity against methicillin-, ciprofloxacin-resistant Staphylococcus aureus by broth microdilution method; method in brief: as §2
Streptococcus pneumoniae [29] = experiment: Antibacterial activity against Streptococcus pneumoniae isolate OC6585 by broth microdilution method; method in brief: as §2
Streptococcus pneumoniae [30] = experiment: Antibacterial activity against Streptococcus pneumoniae isolate OC7368 by broth microdilution method; method in brief: as §2

COc1c(N2C[C@@H]3CCCN[C@@H]3C2)c(F)cc2c(=O)c(C(=O)O)cn(C3CC3)c12 [MOXIFLOXACIN]
8 µg/mL: MIC90 (Staphylococcus aureus [7]) | MIC90 (Staphylococcus aureus [9]) | MIC (Streptococcus pneumoniae [11]) | MIC (Staphylococcus aureus [12]) | MIC (Streptococcus pneumoniae [21]) | MIC90 (Staphylococcus aureus [28]) | MIC (Streptococcus pneumoniae [29])
32 µg/mL: MIC50 (Escherichia coli) | MIC50 (Providencia stuartii) | MIC (Staphylococcus aureus [24])
0.25 µg/mL: MIC90 (Klebsiella aerogenes) | MIC (Streptococcus pneumoniae [2]) | MIC90 [8] | MIC50 (Streptococcus pneumoniae [15]) | MIC (Streptococcus pneumoniae [20]) | MIC90 (Streptococcus pyogenes) | MIC (Enterococcus faecalis) | MIC50 (Enterococcus faecalis) | MIC50 (Streptococcus agalactiae) | MIC90 (Streptococcus agalactiae)
0.03 µg/mL: MIC90 (Haemophilus influenzae)
4 µg/mL: MIC90 [3] | MIC (Staphylococcus aureus [13]) | MIC90 (Streptococcus pneumoniae [15]) | MIC90 [16] | MIC50 (Enterococcus faecium) | MIC (Streptococcus pneumoniae [19]) | MIC90 (Pseudomonas aeruginosa) | MIC50 (Staphylococcus aureus [28]) | MIC (Streptococcus pneumoniae [30])
2 µg/mL: MIC50 [3] | MIC (Streptococcus pneumoniae [5]) | MIC50 (Staphylococcus aureus [7]) | MIC50 (Staphylococcus aureus [9]) | MIC (Staphylococcus aureus [10]) | MIC50 [16] | MIC (Staphylococcus aureus [17]) | MIC50 (Citrobacter freundii) | MIC (Streptococcus pneumoniae [26]) | MIC50 (Pseudomonas aeruginosa)
0.5 µg/mL: MIC50 (Serratia marcescens) | MIC50 (Proteus mirabilis) | MIC90 (Proteus mirabilis) | MIC (Streptococcus pneumoniae [22])
> 16 µg/mL: MIC90 (Enterococcus faecium)
16 µg/mL: MIC90 (Enterococcus faecalis) | MIC (Streptococcus pneumoniae [27])
64 µg/mL: MIC90 (Providencia stuartii)
0.12 µg/mL: MIC50 (Klebsiella aerogenes) | MIC (Streptococcus pneumoniae [6]) | MIC50 [8] | MIC (Streptococcus pyogenes) | MIC50 (Streptococcus pyogenes)
> 8 µg/mL: MIC90 (Citrobacter freundii)
0.06 µg/mL: MIC (Staphylococcus aureus [14]) | MIC50 (Staphylococcus aureus [14]) | MIC (Staphylococcus aureus [18]) | MIC (Moraxella catarrhalis) | MIC50 (Moraxella catarrhalis) | MIC90 (Moraxella catarrhalis) | MIC50 [25]
1 µg/mL: MIC (Streptococcus pneumoniae [1]) | MIC (Staphylococcus aureus [4]) | MIC90 (Serratia marcescens) | MIC (Staphylococcus aureus [23])
0.015 µg/mL: MIC50 (Haemophilus influenzae)
128 µg/mL: MIC90 (Escherichia coli)
